Here are results for two molecules from BindingDB's records for doi:10.1021/jm020334u (Roche Discovery Welwyn, 2003).

This test concerns the target Polymerase acidic protein (Influenza A virus (strain A/Puerto Rico/8/1934 H1N1), UniProt P03433). In words: Inhibitory concentration against cap-dependent endonuclease activity of influenza virus RNP. The method, boiled down:
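Gel-based cap-dependent endonuclease assay. 1 nM influenza RNP was incubated with 0.1 nM cap-labeled 20-mer G20 RNA in 50 mM Tris-HCl pH 8 with 1 mM MgCl₂, 20 mM KCl, 1 U/μL RNase inhibitor and 0.3% Triton X-100, for 5 min at 31 °C. Cleavage products were resolved on polyacrylamide gels and quantified by phosphorimager. IC50 came from dose–response curves.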

By IC50 is commonly meant the concentration needed to halve the response being measured. Higher therefore signals lower potency.

Each structure is given as a SMILES string. Some results are limits rather than exact numbers.

`CC(C)C=c1[nH]c(=Cc2ccc(F)cc2)c(=O)[nH]c1=O` [3-(4-fluorobenzylidene)-5-isobutylpyrazine-2,6(1H,3H)-dione] had an IC50 above 365 µM.

Take `COCOn1c(=O)c(=CC(C)C)[nH]c(=CC(C)C)c1=O` [(3Z)-5-isobutyl-1-(methoxymethoxy)-3-(2-methylpropylidene)pyrazine-2,6(1H,3H)-dione]: the IC50 was above 355 µM.
